Data on 10 compounds can be found in ChEMBL document CHEMBL1149350, “Synthesis of novel chemical probes for the study of tanshinone binding proteins” (Bioorg Med Chem Lett, 2006).

Active and inactive are the calls of the source. The rule behind the calls is not given here. Where only a bound is given, the exact number is not on record here.

Assay [1] relates to RAW264.7. The assay can be described thus: Inhibition of TRAP activity in RANKL-induced osteoclastogenesis in RAW 264.7 cells. Format: functional, cell-based. Particulars: Mus musculus. An outline of the steps:
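RAW264.7 cells seeded at 1 × 10³/well in α-MEM/10% FBS with 100 ng/ml RANKL; compounds added next day. On day 4 multinucleated cells fixed (10% formalin 10 min, 95% ethanol 1 min) and dried, then given 50 mM citrate pH 4.6 with 10 mM tartrate and 5 mM p-nitrophenylphosphate for 30 min. Stopped in 0.1 N NaOH, A410 read; triplicate; IC50 from mean % of control.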

Assay [2] deals with RAW264.7. The assay can be described thus: Antiproliferative activity against RAW 264.7 cells in RANKL-induced osteoclastogenesis. It counts as functional, cell-based. As to conditions: Mus musculus.

Consider `Cc1coc2c1C(=O)C(=O)c1c-2ccc2c1CCCC2(C)CO` (stereo not given) [TANSHINONE IIB], for which the IC50 was 15.6 µM in the assay with RAW264.7 [1] and greater than 20 µM in the assay with RAW264.7 [2].
Turning to `Cc1coc2c1C(=O)C(=O)c1c-2ccc2c1CCCC2(C)COC(=O)COCCOC(=O)CCCCC1SCC2NC(=O)NC21` (stereo not given), the IC50 stood at 12.4 µM with RAW264.7 [1] and 18.3 µM with RAW264.7 [2].
The matching figures for `Cc1coc2c1C(=O)C(=O)c1c-2ccc2c1CC[C@H](OCCOC(=O)COc1cccc(C3(C(F)(F)F)N=N3)c1)C2(C)C`: 18 µM and greater than 20 µM.
`Cc1coc2c1C(=O)C(=O)c1c-2ccc2c1CCCC2(C)COC(=O)COCCOC(=O)COc1cccc(C2(C(F)(F)F)N=N2)c1` (stereo not given): the IC50 in the assay on RAW264.7 [1] was 15 µM; in the assay with RAW264.7 [2] it was greater than 20 µM.
`Cc1coc2c1C(=O)C(=O)c1c-2ccc2c1CC[C@H](OC(=O)c1ccccc1)C2(C)C` showed an IC50 in the assay on RAW264.7 [1] of 19.1 µM. Further, the result in the assay with RAW264.7 [2] was inactive.
For the compound `Cc1coc2c1C(=O)C(=O)c1c-2ccc2c1CC[C@H](OCCOC(=O)CCCCC1SCC3NC(=O)NC31)C2(C)C` (stereo not given in full), the results for the IC50 in the assay with RAW264.7 [1] and in the assay on RAW264.7 [2] were 9.56 µM and 18.7 µM, respectively.
In turn, `CCC(=O)O[C@H]1CCc2c(ccc3c2C(=O)C(=O)c2c(C)coc2-3)C1(C)C` had an IC50 in the assay with RAW264.7 [1] of 16.7 µM. Also, the result with RAW264.7 [2] was inactive.
For `Cc1coc2c1C(=O)C(=O)c1c-2ccc2c1CCCC2(C)C` [TANSHINONE IIA], in that order: 18.2 µM and “inactive”.
Consider `Cc1coc2c1C(=O)C(=O)c1c-2ccc2c1CC[C@H](O)C2(C)C`, for which the IC50 with RAW264.7 [1] was 12.8 µM; in the assay with RAW264.7 [2], greater than 20 µM.
Consider `Cc1coc2c1C(=O)C(=O)c1c-2ccc2c1CC[C@H](OCCO)C2(C)C`, for which inhibition with RAW264.7 [1] was half-maximal at 10.2 µM (IC50). Besides, in the assay with RAW264.7 [2], the result was inactive.
